# Assay results gathered from unrelated publications.
# Each line is one published result; the experiments were not run side by side.
# RPS6KA6: Ribosomal protein S6 kinase alpha-6 (RPS6KA6, Homo sapiens, UniProt Q9UK32)
# RPS6KA6 N-terminal kinase domain: Ribosomal protein S6 kinase alpha-6, N-terminal kinase domain (RPS6KA6, Homo sapiens, UniProt Q9UK32)
# RPS6KA6 C-terminal kinase domain: Ribosomal protein S6 kinase alpha-6, C-terminal kinase domain (RPS6KA6, Homo sapiens, UniProt Q9UK32)
Structure (SMILES),target,assay,setting,quantity,result
COc1cc(Cl)c(C(=O)N[C@@H](CN[C@H]2CC[C@@H](N)CC2)Cc2ccc(C#N)cc2)cc1-c1ccc(CN[C@H](C)c2ccc(C)cc2)o1,RPS6KA6,"enzyme activity, inhibitor",1 µM,remaining activity,97%
Nc1ncnc2occ(-c3ccc(NC(=O)Nc4cc(C(F)(F)F)ccc4F)cc3)c12,RPS6KA6 N-terminal kinase domain,"cell-free assay, inhibitor",20 µM,remaining signal,5.5%
O=C1NC(=O)c2cc(Nc3ccc(F)cc3)c(Nc3ccc(F)cc3)cc21,RPS6KA6,cell-free assay,0.5 µM,remaining signal,97.4%
Cn1c2c(c3ccc(Cl)c(Cl)c31)C(C#N)C1(CCOCC1)NC2=O (stereo not shown),RPS6KA6,"thermal stability, DSF",10 µM,ΔTm,0.1 °C
Cc1nccc(COC(=O)N2C[C@@H]3[C@@H](CNC(=O)c4ccc5[nH]nnc5c4)[C@@H]3C2)n1,RPS6KA6 N-terminal kinase domain,"cell-free assay, competition with immobilised ligand",1 µM,remaining binding,100%
C[S+]([O-])c1ccc(-c2nc(-c3ccncc3)c(-c3ccc(F)cc3)[nH]2)cc1 (stereo not shown),RPS6KA6,cell-free assay,0.5 µM,remaining signal,110%
O=C(NS(=O)(=O)c1ccc(NCC2CCOCC2)c([N+](=O)[O-])c1)c1ccc(N2CCN(Cc3ccc(C(F)(F)F)cc3-c3ccc(Cl)cc3)CC2)cc1Oc1cnc2[nH]ccc2c1,RPS6KA6 N-terminal kinase domain,"cell-free assay, competition with immobilised ligand",1 µM,remaining binding,100%
N[C@@H]1CCN(c2nccc(-c3cnn4ncccc34)n2)C1,RPS6KA6 C-terminal kinase domain,"binding, competition with immobilised ligand",1 µM,remaining binding,100%
Cc1ccc(C(=O)NCc2ccsc2)cc1C#Cc1cn(C(C)C)c2ncnc(N)c12,RPS6KA6,"enzyme activity, inhibitor",1 µM,activity vs control,71%
COc1cc2ncnc(Nc3ccc(Oc4ccccc4)cc3C)c2cc1OC,RPS6KA6,"enzyme activity, inhibitor",1 µM,inhibition,7%
Nc1nc(Nc2ccc(S(N)(=O)=O)cc2)nn1C(=O)c1c(F)cccc1F,RPS6KA6,cell-free assay,0.5 µM,remaining signal,24.7%
C[C@@H]1CCN(c2nccc(-c3cnn4ncccc34)n2)C1,RPS6KA6 N-terminal kinase domain,"binding, competition with immobilised ligand",1 µM,remaining binding,71%
CC/C(=N\NC(=O)C(C)Nc1ccccc1)c1ccc(O)c(C)c1O (stereo not shown),RPS6KA6,"enzyme activity, inhibitor",0.1 µM,inhibition,28.6%
Cc1ccc(Nc2nccc(N(C)c3ccc4c(C)n(C)nc4c3)n2)cc1S(N)(=O)=O,RPS6KA6,"enzyme activity, inhibitor",0.5 µM,remaining activity,96.8%
Cc1cc(NC(=O)c2cccc3cc(-c4cccc5[nH]nc(N)c45)ccc23)ccc1F,RPS6KA6,"enzyme activity, inhibitor",0.1 µM,activity vs control,94%
CN(C)c1ncnc(-c2ccc3nc(Nc4cc(CN5CCN(C(=O)CC(F)(F)F)CC5)ccn4)[nH]c3c2)c1Cl,RPS6KA6 C-terminal kinase domain,"cell-free assay, competition with immobilised ligand",1 µM,remaining binding,81%
CN1CCC2(CC1)NC(=O)c1c(c3ccc(Cl)c(Cl)c3n1C)C2C#N (racemic),RPS6KA6,"thermal stability, DSF",10 µM,ΔTm,0 °C
Cn1nc(C(=O)NCc2ccc(C(=O)O)cc2)cc1-c1ccc2[nH]ccc2c1,RPS6KA6 C-terminal kinase domain,"cell-free assay, competition with immobilised ligand",0.1 µM,remaining binding,85%
CC(C)(C)c1nc2c(s1)c1nc(N)ncc1c1ccc(NS(=O)(=O)c3c(F)cccc3F)c(F)c12,RPS6KA6,"enzyme activity, inhibitor, radiometric",1 µM,remaining activity,97%
CC(C)(O)[C@H]1CC[C@H](Nc2ccc3ncc(-c4cccc(C(F)(F)F)c4)n3n2)CC1,RPS6KA6,"enzyme activity, inhibitor",1 µM,remaining activity,91.7%
C[C@@H]1CCN(C(=O)CC#N)C[C@@H]1N(C)c1ncnc2[nH]ccc12,RPS6KA6,"cell-free assay, inhibitor",0.5 µM,remaining signal,98.1%
CN(CCCC(F)(F)F)c1nccc(-c2cnn3ncccc23)n1,RPS6KA6 N-terminal kinase domain,"binding, competition with immobilised ligand",1 µM,remaining binding,100%
CCN1CCC2(CC1)NC(=O)c1c(c3ccc(Cl)c(Cl)c3n1C)C2C#N (racemic),RPS6KA6,"thermal stability, DSF",10 µM,ΔTm,0 °C
CO[C@@H](C)c1c(Nc2ccc([C@@H](N(C)C(=O)C3CCS(=O)(=O)CC3)C(F)(F)F)cc2)cnc2cc(Cl)nn12,RPS6KA6 C-terminal kinase domain,"cell-free assay, competition with immobilised ligand",1 µM,remaining binding,98%
CCCS(=O)(=O)Nc1ccc(F)c(C(=O)c2c[nH]c3ncc(-c4ccc(Cl)cc4)cc23)c1F,RPS6KA6,"enzyme activity, inhibitor",1 µM,inhibition,< 10%
COc1ccc2cc(OCC3(C(=O)O)CN(C(=O)c4ccc(F)cc4)C3)ccc2c1,RPS6KA6 N-terminal kinase domain,"cell-free assay, competition with immobilised ligand",1 µM,remaining binding,77%
Cc1ccc(C(=O)Nc2ccc(CN3CCN(C)CC3)c(C(F)(F)F)c2)cc1C#Cc1cnc2cccnn12,RPS6KA6,"enzyme activity, inhibitor",23.5 nM,activity vs control,84%
COc1ccc2c(c1)O[C@H](c1ccc(OC)c(OC)c1)C[C@@H]2NC(=O)C1(c2ccc3c(c2)OC(F)(F)O3)CC1,RPS6KA6 C-terminal kinase domain,"cell-free assay, competition with immobilised ligand",1 µM,remaining binding,91%
O=C(Nc1cnn(-c2csc(C(=O)NC3COC3)c2)c1)Nc1ccccc1Cl,RPS6KA6,"enzyme activity, inhibitor",5 µM,remaining activity,107%
c1cnn2ncc(-c3ccnc(N4CCC45COC5)n3)c2c1,RPS6KA6 N-terminal kinase domain,"binding, competition with immobilised ligand",1 µM,remaining binding,58%
Cc1sc(C(=O)NC2COC2)cc1-n1cc(NC(=O)Nc2c(F)cccc2Cl)cn1,RPS6KA6,"enzyme activity, inhibitor",10 µM,remaining activity,116%
CNC(=O)c1cc(Oc2ccc(NC(=O)Nc3ccc(Cl)c(C(F)(F)F)c3)cc2)ccn1,RPS6KA6,"enzyme activity, inhibitor",0.3 µM,inhibition,-29%
CCC(=N\O)/C(C)=C/c1ccc(F)cc1,RPS6KA6 C-terminal kinase domain,"cell-free assay, competition with immobilised ligand",1 µM,remaining binding,94%
Cn1c2c(Cl)c(Cl)ccc2c2cc(N)[nH]c(=O)c21,RPS6KA6,"thermal stability, DSF",10 µM,ΔTm,3.3 °C
